# Biological target: T1, Sodium- and chloride-dependent glycine transporter 2 (Homo sapiens, UniProt Q9Y345)
# T1 sequence (Q9Y345 whole entry): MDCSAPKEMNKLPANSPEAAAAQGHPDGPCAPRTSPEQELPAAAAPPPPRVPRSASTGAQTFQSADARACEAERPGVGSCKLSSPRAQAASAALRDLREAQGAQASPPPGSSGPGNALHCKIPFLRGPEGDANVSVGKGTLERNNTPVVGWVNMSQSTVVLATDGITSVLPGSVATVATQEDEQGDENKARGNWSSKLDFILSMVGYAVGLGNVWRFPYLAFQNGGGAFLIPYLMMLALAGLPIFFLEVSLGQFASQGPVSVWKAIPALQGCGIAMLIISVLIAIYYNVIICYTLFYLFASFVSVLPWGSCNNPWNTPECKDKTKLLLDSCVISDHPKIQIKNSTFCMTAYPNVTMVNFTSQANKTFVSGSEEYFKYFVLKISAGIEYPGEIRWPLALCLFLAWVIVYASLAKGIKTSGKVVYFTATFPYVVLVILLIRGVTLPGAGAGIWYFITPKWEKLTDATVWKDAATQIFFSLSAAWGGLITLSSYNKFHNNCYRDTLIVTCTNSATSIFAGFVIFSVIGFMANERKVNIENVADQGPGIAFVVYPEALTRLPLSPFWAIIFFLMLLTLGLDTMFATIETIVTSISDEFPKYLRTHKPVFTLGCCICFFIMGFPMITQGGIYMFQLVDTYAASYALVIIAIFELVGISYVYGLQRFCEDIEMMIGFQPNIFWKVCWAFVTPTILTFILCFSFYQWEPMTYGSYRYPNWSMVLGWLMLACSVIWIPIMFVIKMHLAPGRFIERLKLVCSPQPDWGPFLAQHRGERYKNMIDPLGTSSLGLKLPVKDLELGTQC
# Assay: Inhibition of human glycine transporter-2 expressed in HEK293 cells assessed as reduction in [14C]glycine uptake preincubated for 10 mins followed by [14C]glycine addition measured after 3 hrs by scintillation proximity assay
# Outline: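 HEK293 cells stably transfected with GlyT-2 (Geneticin-selected polyclonal population) were plated on poly-L-lysine-coated plates in DMEM/10% FBS and incubated overnight. The [¹⁴C]glycine uptake SPA was then run as for JAR cells: uptake buffer, 10 min room-temperature preincubation, 3 h incubation at 37 °C.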
structure (smiles),measurement,value
CC(NC(=O)c1ccc(C(F)(F)F)cc1Cl)C1(N2CCN(S(=O)(=O)c3cn(C)nn3)CC2)CCC(F)(F)CC1 (stereo unspecified),IC50,> 75 µM

# Reference: BindingDB's records for doi:10.1021/acs.jmedchem.6b00914 (Amri, 2016)
